Measured values of several laboratories.
Target: Ephrin type-B receptor 4 (EPHB4, Homo sapiens, UniProt P54760)
Sequence (P54760 16-987, as in one of the studies): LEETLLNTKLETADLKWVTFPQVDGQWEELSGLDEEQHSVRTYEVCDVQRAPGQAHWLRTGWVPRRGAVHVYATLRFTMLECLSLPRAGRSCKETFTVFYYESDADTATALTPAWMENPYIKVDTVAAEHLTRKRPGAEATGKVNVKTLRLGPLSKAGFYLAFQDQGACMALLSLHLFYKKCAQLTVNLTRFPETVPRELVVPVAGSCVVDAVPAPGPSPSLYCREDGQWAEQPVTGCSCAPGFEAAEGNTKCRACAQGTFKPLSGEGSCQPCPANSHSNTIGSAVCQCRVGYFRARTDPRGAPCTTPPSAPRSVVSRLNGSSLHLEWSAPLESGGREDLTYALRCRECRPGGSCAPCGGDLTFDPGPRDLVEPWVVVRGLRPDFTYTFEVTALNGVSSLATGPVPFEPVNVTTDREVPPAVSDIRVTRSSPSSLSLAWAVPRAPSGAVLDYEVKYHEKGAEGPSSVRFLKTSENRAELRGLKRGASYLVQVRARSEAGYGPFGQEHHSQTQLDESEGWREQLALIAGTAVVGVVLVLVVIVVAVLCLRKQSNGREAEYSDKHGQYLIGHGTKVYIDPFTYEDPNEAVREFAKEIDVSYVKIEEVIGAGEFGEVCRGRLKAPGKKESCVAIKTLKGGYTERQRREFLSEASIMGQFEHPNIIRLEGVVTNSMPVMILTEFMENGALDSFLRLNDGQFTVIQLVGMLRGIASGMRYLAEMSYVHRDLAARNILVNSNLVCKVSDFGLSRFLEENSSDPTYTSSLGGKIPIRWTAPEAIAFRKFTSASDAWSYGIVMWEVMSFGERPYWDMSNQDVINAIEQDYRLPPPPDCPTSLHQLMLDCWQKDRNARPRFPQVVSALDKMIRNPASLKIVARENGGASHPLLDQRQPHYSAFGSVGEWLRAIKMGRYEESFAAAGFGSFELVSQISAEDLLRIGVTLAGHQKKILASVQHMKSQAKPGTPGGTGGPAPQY

`c1cnn2ncc(-c3ccnc(N4CCC45COC5)n3)c2c1` has a remaining binding of 92% (binding; 1 µM).
`O=C(NCCCN1CCOCC1)c1ccc(Nc2ncc(Cl)c(-c3ccc(Cl)s3)n2)cc1` has a remaining binding of 91% (binding; competition with immobilised ligand; 1 µM).
With `CN(C)C(=O)Cn1cc(-c2nc(C3(c4ccc(-c5cnc(N)nc5)cc4)CC3)no2)cn1` the remaining binding was 100% (cell-free assay; competition with immobilised ligand; 1 µM).
For `COc1cnc(Nc2cccc(S(N)(=O)=O)c2)nc1N1CCN(c2ccccc2)C(=O)C1`, the remaining binding was 100% (binding; competition with immobilised ligand; 1 µM).
The remaining binding of `COc1ncc2cc3ccccc3nc2c1C#N` is reported as 100% (cell-free assay; competition with immobilised ligand; 5 µM).
`CCOC(=O)c1cc2cc(-c3cc(C(=O)NCc4ccc(C(=O)O)cc4)nn3C)ccc2[nH]1` gave a remaining binding of 99% (cell-free assay; competition with immobilised ligand; 0.1 µM).
For `C=CC(=O)N1CCC(C(=O)NCC(=O)N2CCN(c3nc(-c4cnc(N)nc4C(F)F)nc(N4CCOCC4)n3)CC2)CC1`, the remaining binding was 100% (binding; competition with immobilised ligand; 1 µM).
The remaining binding of `O=C(O)[C@@H]1[C@@H](Cn2nnc3ccccc3c2=O)CC[C@H]1C(=O)c1ccc(OCCC2CCOCC2)cc1` is reported as 100% (cell-free assay; competition with immobilised ligand; 1 µM).
For `F[C@@H]1CCN(c2nccc(-c3cnn4ncccc34)n2)C1`, the remaining binding was 90% (binding; 1 µM).
For `O=C(Nc1c[nH]nc1C(=O)NC1CCNCC1)c1cc(F)cc(F)c1`, the remaining binding was 100% (binding; competition with immobilised ligand; 1 µM).
`CCC(=O)N[C@H]1CC[C@@H](C(=O)N(C)c2ccc(-c3nc4ccccc4o3)cc2)C1` gave a remaining binding of 73% (cell-free assay; competition with immobilised ligand; 1 µM).
For `O=C(c1ccc(Nc2ncc(Cl)c(-c3cc4ccccc4s3)n2)cc1)N1CCC(N2CCCC2)CC1`, the remaining binding was 65% (binding; competition with immobilised ligand; 1 µM).
`O=c1nc(-c2ccccn2)sc2ccccc12` has a remaining binding of 100% (cell-free assay; competition with immobilised ligand; 1 µM).
For `Cc1cnn2ncc(-c3ccnc(N(C)C)n3)c2c1`, the remaining binding was 94% (binding; 1 µM).
The remaining binding of `C[C@@H]1CN(c2cc(-c3n[nH]c4ccc(OC5(C)CC5)cc34)ncn2)C[C@H](C)O1` is reported as 79% (cell-free assay; competition with immobilised ligand; 0.1 µM).
`N[C@@H]1CCN(c2nccc(-c3cnn4ncccc34)n2)C1` has a remaining binding of 100% (binding; 1 µM).
For `C[C@@H](c1ccc(-n2cnc3c(N)ncnc32)cc1)N1CCc2nn(C)c(Cc3ccccc3)c2C1=O`, the remaining binding was 95% (binding; competition with immobilised ligand; 0.1 µM).
With `CC1CCCN1c1nccc(-c2cnn3ncccc23)n1` (stereo not drawn) the remaining binding was 100% (binding; 1 µM).
`Nc1ncc2c(n1)-c1c([nH]c3ccc(C#CC4CC4)cc13)CCCC2` gave a remaining binding of 100% (binding; competition with immobilised ligand; 1 µM).
`C[C@@H]1CCN(c2nccc(-c3cnn4ncccc34)n2)C1` has a remaining binding of 100% (binding; 1 µM).
For `O=C(c1ccc(Nc2ncc(Cl)c(-c3ccc(Cl)s3)n2)cc1)N1CCC(N2CCCC2)CC1`, the remaining binding was 67% (binding; competition with immobilised ligand; 1 µM).
